Laboratory results published in paper PMC8083113 (Journal of medicinal chemistry, 2021).
Where two headings read alike, the source gives them in different places.

What was measured:
BxPC-3 [1] = assay: MTT cytotoxicity assay in BxPC-3; type: cell-based
In short: (§1)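 Cells (3000–6000/well) are seeded and left overnight, then exposed to the test compound or DMSO vehicle for 3 days. MTT (3 mg/ml) is added for 3 h at 37 °C, and the formazan is dissolved in DMSO and read at 570 nm. IC50 comes from dose-response curves from three independent experiments, reported as mean ± SD.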

BxPC-3 [2] = assay: Colony formation assay in BxPC-3; type: cell-based; details: BxPC-3, 7–10 days
GSPT1 = GSPT1 (Homo sapiens, UniProt P15170); assay: Western blot of GSPT1 in BxPC-3; type: cell-based
In short: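 BxPC-3 cells (500 × 10^3/well) are exposed to the test compound for 16 h and lysed by sonication at 4 °C in Tris/NaCl/Triton/SDS buffer, pH 7.4, with protease and phosphatase inhibitors. After BCA quantitation, SDS-PAGE and PVDF transfer, membranes are probed overnight at 4 °C with anti-GSPT (1:1000) and GAPDH (1:4000). Detection uses near-infrared secondaries, with densitometric quantification.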

STAT3 [3] = molecular target: T1, STAT3 (Homo sapiens, UniProt P40763); assay: Western blot of STAT3 in BxPC-3; type: cell-based; details: for effect on STAT3 expression: BxPC-3, 16 h, XD2–162 up to 5 μM, 1–6 at 0.5 μM
In short: (§2)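 BxPC-3 cells (500 × 10^3/well) are treated with the test compound (concentrations up to 5 μM) for 16 h. They are lysed at 4 °C by sonication in Tris/NaCl/Triton X-100/SDS buffer, pH 7.4, with protease and phosphatase inhibitors. Protein is measured by BCA, run on 10 or 12% gels and transferred to PVDF. Blots are probed overnight at 4 °C for STAT3/pSTAT3 (1:1000) and GAPDH (1:4000), imaged by near-infrared fluorescence, and quantified by densitometry.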

pSTAT3 = assay: Western blot of pSTAT3 in BxPC-3; type: cell-based; details: BxPC-3, 16 h treatment
In short: as §2

ZFP91 = ZFP91 (Homo sapiens, UniProt Q96JP5+Q96SW2); assay: Western blot of ZFP91 in BxPC-3; type: cell-based
tumor = details: within two weeks; cited from earlier work
STAT3 [4] = molecular target: T1, STAT3; details: leukemia and lymphoma cell lines; cited from earlier work
MTT assay = type: cell-based; details: Table S4
MIA PaCa-2 = assay: MTT cytotoxicity assay in MIA PaCa-2; type: cell-based; details: read-out: IC50 (μM) MIA PaCa-2, 3 days, mean ± SD
In short: as §1

[5] = Table S4; cited from earlier work
STAT3 [6] = molecular target: T1, STAT3; assay: Western blot of STAT3 in OVCAR-3; type: cell-based; details: OVCAR-3, negative control incapable of binding CRBN
In short: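 OVCAR-3 cells are seeded at 500 × 10^3/well and treated with the test compound at several concentrations and times (read-out at 12 h). Lysis is by sonication at 4 °C in Tris/NaCl/Triton X-100/SDS buffer, pH 7.4, with protease and phosphatase inhibitors. After BCA quantitation, SDS-PAGE and PVDF transfer, blots are probed for STAT3 (1:1000) and GAPDH (1:4000) and imaged by near-infrared fluorescence.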

[7] = Homo sapiens, BXPC-3, 72 h, read-out: IC50 (μM) BxPC-3, MTT assay, 3 days, mean ± SD
[8] = read-out: IC50 (μM) BxPC-3, MTT assay, 3 days, mean ± SD

T1 sequence (P40763 whole entry): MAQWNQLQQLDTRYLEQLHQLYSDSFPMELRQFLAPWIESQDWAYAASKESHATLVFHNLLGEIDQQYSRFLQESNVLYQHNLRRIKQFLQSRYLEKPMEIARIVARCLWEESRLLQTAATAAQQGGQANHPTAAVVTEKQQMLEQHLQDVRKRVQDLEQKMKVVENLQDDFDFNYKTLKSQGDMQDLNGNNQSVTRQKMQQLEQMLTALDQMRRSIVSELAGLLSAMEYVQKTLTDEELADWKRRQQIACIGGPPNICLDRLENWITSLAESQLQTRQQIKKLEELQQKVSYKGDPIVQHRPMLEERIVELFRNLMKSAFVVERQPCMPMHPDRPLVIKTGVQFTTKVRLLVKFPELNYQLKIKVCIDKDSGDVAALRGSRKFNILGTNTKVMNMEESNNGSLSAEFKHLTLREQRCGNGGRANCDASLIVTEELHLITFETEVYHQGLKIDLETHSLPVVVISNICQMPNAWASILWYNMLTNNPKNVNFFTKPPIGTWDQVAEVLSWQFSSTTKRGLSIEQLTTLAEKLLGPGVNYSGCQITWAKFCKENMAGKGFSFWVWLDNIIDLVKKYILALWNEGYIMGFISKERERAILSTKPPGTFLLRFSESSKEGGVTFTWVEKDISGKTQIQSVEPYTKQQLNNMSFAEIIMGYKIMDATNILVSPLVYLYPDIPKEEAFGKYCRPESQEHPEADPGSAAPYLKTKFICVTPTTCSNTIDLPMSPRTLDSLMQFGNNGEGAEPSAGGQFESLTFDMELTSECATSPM
GSPT1, sequence (Q96SW2 whole entry partner): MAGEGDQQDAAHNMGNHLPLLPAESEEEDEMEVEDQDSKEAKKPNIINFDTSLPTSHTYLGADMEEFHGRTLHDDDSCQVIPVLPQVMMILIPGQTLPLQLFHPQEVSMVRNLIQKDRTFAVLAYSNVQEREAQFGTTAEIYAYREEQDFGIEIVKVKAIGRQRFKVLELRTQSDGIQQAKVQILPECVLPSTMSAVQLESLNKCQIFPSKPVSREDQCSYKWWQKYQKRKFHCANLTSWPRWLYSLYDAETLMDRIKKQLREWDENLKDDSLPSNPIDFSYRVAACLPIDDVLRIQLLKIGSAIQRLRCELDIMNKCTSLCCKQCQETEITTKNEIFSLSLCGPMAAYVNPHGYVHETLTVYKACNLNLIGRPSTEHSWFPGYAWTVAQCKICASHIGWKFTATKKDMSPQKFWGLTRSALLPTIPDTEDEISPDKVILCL
GSPT1, sequence (Q16531 whole entry partner): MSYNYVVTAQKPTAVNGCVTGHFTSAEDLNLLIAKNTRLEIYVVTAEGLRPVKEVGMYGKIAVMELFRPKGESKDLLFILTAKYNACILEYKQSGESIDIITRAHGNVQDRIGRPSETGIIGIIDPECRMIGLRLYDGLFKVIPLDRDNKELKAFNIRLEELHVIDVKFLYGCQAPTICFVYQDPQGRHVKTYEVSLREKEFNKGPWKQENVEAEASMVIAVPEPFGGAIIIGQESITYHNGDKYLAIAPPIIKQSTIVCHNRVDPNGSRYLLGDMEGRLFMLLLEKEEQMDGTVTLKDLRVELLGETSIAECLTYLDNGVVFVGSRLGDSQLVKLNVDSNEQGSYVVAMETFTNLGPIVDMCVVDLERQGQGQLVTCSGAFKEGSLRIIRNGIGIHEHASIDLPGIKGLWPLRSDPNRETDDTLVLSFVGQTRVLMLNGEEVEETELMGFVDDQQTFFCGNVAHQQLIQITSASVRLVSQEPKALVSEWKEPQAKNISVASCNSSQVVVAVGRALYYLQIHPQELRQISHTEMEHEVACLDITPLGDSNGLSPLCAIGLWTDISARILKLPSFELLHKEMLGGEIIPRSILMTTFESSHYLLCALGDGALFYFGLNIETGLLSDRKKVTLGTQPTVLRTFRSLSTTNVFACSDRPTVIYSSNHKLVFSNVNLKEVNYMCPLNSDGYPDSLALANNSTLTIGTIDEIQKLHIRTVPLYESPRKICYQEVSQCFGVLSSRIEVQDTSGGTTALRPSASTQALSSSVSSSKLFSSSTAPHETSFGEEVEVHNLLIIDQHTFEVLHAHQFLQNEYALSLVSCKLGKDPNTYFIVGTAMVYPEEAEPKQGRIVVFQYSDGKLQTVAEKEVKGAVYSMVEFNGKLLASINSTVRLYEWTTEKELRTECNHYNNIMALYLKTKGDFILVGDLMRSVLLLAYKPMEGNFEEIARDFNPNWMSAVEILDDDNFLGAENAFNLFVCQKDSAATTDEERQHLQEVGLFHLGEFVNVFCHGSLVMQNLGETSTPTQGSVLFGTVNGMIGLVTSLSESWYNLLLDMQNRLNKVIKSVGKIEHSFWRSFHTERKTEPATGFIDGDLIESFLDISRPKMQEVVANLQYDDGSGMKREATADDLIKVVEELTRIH
GSPT1, sequence (P15170 whole entry): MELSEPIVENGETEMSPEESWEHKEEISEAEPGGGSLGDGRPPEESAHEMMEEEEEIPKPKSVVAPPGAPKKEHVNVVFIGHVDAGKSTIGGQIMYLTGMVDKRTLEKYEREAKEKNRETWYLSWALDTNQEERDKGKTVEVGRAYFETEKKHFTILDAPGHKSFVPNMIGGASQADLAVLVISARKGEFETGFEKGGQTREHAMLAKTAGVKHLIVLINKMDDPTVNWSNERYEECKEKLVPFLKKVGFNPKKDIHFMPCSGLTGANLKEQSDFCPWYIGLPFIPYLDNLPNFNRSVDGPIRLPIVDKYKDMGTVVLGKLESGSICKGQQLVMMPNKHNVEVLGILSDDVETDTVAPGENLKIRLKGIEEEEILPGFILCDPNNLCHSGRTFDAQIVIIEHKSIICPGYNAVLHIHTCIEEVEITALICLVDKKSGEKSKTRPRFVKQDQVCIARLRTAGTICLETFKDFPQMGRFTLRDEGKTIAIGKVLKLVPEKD
ZFP91, sequence (Q96JP5 whole entry): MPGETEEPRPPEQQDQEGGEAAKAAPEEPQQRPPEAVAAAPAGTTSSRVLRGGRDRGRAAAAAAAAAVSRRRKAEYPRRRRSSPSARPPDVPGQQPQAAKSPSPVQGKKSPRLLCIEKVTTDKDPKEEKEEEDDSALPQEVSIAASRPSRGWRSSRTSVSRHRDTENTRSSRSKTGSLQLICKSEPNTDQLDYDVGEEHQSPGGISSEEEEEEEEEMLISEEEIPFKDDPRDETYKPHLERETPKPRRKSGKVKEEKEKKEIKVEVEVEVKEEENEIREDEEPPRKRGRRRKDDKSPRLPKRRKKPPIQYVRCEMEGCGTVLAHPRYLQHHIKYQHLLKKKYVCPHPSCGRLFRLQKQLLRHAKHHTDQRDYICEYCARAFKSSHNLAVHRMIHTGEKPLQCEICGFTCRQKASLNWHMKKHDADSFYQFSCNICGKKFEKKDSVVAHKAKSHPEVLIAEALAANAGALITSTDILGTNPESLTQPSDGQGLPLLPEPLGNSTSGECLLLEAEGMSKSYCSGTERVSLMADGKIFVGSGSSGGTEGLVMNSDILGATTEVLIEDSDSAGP
ZFP91, sequence (Q96SW2 whole entry): as the sequence (Q96SW2 whole entry partner) above
ZFP91, sequence (Q16531 whole entry partner): as the sequence (Q16531 whole entry partner) above

O=C1CCC(N2C(=O)c3cccc(OCCCCNC(=O)c4cc5c(o4)C(=O)c4ccccc4C5=O)c3C2=O)C(=O)N1 (stereo not shown) [5–5a, N-(4-((2-(2,6-dioxopiperidin-3-yl)-1,3-dioxoisoindolin-4-yl)oxy)butyl)-4,9-dioxo-4,9-dihydronaphtho[2,3-b]furan-2-carboxamide]
fold more potent than 5–5b (BxPC-3 [1]; cytotoxicity IC50): ~2 fold

O=C1CCC(N2C(=O)c3cccc(NCCCCCC4CCN(CCNC(=O)c5cc6c(o5)C(=O)c5ccccc5C6=O)CC4)c3C2=O)C(=O)N1 (stereo not shown) [3–6d, N-(2-(4-(5-((2-(2,6-dioxopiperidin-3-yl)-1,3-dioxoisoindolin-4-yl)amino)pentyl)piperidin-1-yl)ethyl)-4,9-dioxo-4,9-dihydronaphtho[2,3-b]furan-2-carboxamide]
inhibition of colony formation (BxPC-3 [2]): greater inhibitory activity than napabucasin
IC50 (BxPC-3 [1]; [7]): < 1 µM
GSPT1 protein level (GSPT1): did not degrade
concentration at which a decrease in STAT3 protein expression was observed (STAT3 [3]; BxPC-3, 16 h treatment): 5 µM
concentration at which a decrease in pSTAT3 level was achieved (pSTAT3): 1 μM
ZFP91 expression at the earlier time point (ZFP91; BxPC-3, 4 h): no effect

CN1C(=O)CCC(N2C(=O)c3cccc(NCCCCCC4CCN(CCNC(=O)c5cc6c(o5)C(=O)c5ccccc5C6=O)CC4)c3C2=O)C1=O (stereo not shown) [11–7, N-(2-(4-(5-((2-(1-methyl-2,6-dioxopiperidin-3-yl)-1,3-dioxoisoindolin-4-yl)amino)pentyl)piperidin-1-yl)ethyl)-4,9-dioxo-4,9-dihydronaphtho[2,3-b]furan-2-carboxamide]
effect on STAT3 expression (STAT3 [3]): did not have any effect
concentration at which a decrease in pSTAT3 level was achieved (pSTAT3): 5 μM

NC(=O)CC[C@H](NC(=O)[C@@H]1CC[C@@H]2CCN(C(=O)CCCCCC#Cc3cccc4c3CN(C3CCC(=O)NC3=O)C4=O)C[C@H](NC(=O)c3cc4cc(C(F)(F)P(=O)(O)O)ccc4[nH]3)C(=O)N21)C(=O)NC(c1ccccc1)c1ccccc1 (stereo partly shown) [SD-36]
tumor response (tumor): complete tumor regression
DC50 values for STAT3 degradation (in words) (STAT3 [4]): nanomolar

CC(=O)c1cc2c(o1)C(=O)c1ccccc1C2=O [NP, 2-acetylbenzo[f][1]benzofuran-4,9-dione, reference compound]
GSPT1 protein level (GSPT1): not affected
ZFP91 protein level (ZFP91; BxPC-3, 16 h, up to 3 μM): no effect

Nc1cccc2c1C(=O)N(C1CCC(=O)NC1=O)C2=O (stereo not shown) [Pomalidomide]
no cytotoxicity in the MTT assay up to (MTT assay): > 30 µM

N-(2-(2-(2-((2-(2,6-dioxopiperidin-3-yl)-1,3-dioxoisoindolin-5-yl)amino)ethoxy)ethoxy)ethyl)-4,9-dioxo-4,9-dihydronaphtho[2,3-b]furan-2-carboxamide [6–6c]
IC50 (BxPC-3 [1]; [8]): 23.8 ± 3.9 µM
IC50 (MIA PaCa-2): 10.5 ± 3 µM

N-(5-(2-(2,6-dioxopiperidin-3-yl)-1-oxoisoindolin-4-yl)pentyl)-4,9-dioxo-4,9-dihydronaphtho[2,3-b]furan-2-carboxamide [8–1]
IC50 (BxPC-3 [1]; [8]): 13.8 ± 7.7 µM
IC50 (MIA PaCa-2): 6.4 ± 3.4 µM

O=C(NCCN1CCCCC1)c1cc2c(o1)C(=O)c1ccccc1C2=O [1–6, reference compound]
greater cytotoxicity than napabucasin [5]: > 10 fold
effect on STAT3 expression (STAT3 [3]): did not have any effect

O=C(NCCOCCOCCNc1cccc2c1C(=O)N(C1CCCNC1=O)C2=O)c1cc2c(o1)C(=O)c1ccccc1C2=O (stereo not shown) [10–5, N-(2-(2-(2-((1,3-dioxo-2-(2-oxopiperidin-3-yl)isoindolin-4-yl)amino)ethoxy)ethoxy)ethyl)-4,9-dioxo-4,9-dihydronaphtho[2,3-b]furan-2-carboxamide]
activity on STAT3 expression compared with XD97 (STAT3 [6]): comparable activity to XD97

O=C1CCC(N2C(=O)c3cccc(NCCCC4CCN(CCNC(=O)c5cc6c(o5)C(=O)c5ccccc5C6=O)CC4)c3C2=O)C(=O)N1 (stereo not shown) [3–6c, N-(2-(4-(3-((2-(2,6-dioxopiperidin-3-yl)-1,3-dioxoisoindolin-4-yl)amino)propyl)piperidin-1-yl)ethyl)-4,9-dioxo-4,9-dihydronaphtho[2,3-b]furan-2-carboxamide]
IC50 (BxPC-3 [1]; [7]): < 1 µM
